High-throughput results (PubChem)
CSC inhib: cancer stem cell inhibition; cancer stem cell-like cells viability, luminescence; inhibition, % at 7.5 µM; hit rate 1.1% among 300,000; AID 2717; in the data active means inhibition above about 75%; inconclusive means no clear call, values can overlap the other calls; tested in HMLE shEcad cells
Mdm2 MdmX PPI: inhibitors of human Mdm2/MdmX interaction; hit rate 3% among 330,000; inhibition, % at 8 µM; AID 485346; SaOS-2 split-luciferase Mdm2/MdmX complementation, luminescence;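 active means inhibition of at least 50% at 8 µM in the primary screen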
Lmaj promast: Leishmania major promastigote growth inhibition; Leishmania major promastigotes, resazurin fluorescence viability; inhibition, % at 10 µM; hit rate 9% among 200,000; in the data active means inhibition above about 50%;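 further: promastigotes grown with compound for 44 hours at 28 °C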
T cruzi inh: blocks replication of Trypanosoma cruzi; hit rate 1.4% among 300,000; T. cruzi beta-gal in NIH3T3, luminescence, 90 h; inhibition, % (concentration not given with the values); AID 1885;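 active means mean inhibition across valid replicates above about 55%, limit read from the data; inconclusive means mean below that limit but half or more replicates reach it; inactive means mean below it, under half of replicates reach it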;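 further: signal also drops with host cell toxicity which is not excluded here; 0% = plate median of DMSO wells and 100% = zero luminescence signal; higher percent means less beta-gal luminescence so fewer parasites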
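System: NIH/3T3 fibroblasts plus reporter T. cruzi. Medium: DMEM plus 2% FBS. Probe or stimulus: 5000 reporter trypomastigotes per well. Compound: single 50 nL compound addition per well in DMSO. Incubation: co-culture of at least 90 h after 3 h attachment. Detection: GalScreen β-gal luminescence, detergent lysis, 60 min. Evaluation: parasite load inhibition, %.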
Beta cell apopt: beta cell apoptosis inhibition | AID 435005 | hit rate 0.8% among 300,000 | INS-1E cytokine-induced death, ATP luminescence, 48 h; percent of positive-control rescue, neutral wells zero | protection from apoptosis, % (no concentration beside the values);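 active means Every replicate reaches about 75%, or at least half do and their mean reaches it too, limit read from the data; inconclusive means At least half of replicates reach the limit but their mean does not; inactive means Under half of replicates reach the limit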;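 further: 0% = cytokine-treated negative control wells and 100% = positive control rescue; higher means more ATP so stronger rescue from cytokine killing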
SKKanGAS inh: blocks kanamycin growth of S. pyogenes SKKanGAS strain; BacTiter-Glo, 6 h; inhibition, % at 7.5 µM; hit rate 1.3% among 300,000;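 active means mean replicate score, as percent of positive control median, at least 50; inconclusive means mean below 50 but one replicate at or above 50; inactive means mean and every replicate below 50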;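 further: strain carries kanamycin resistance gene driven by streptokinase promoter and grows in 40 µg/ml kanamycin; loss of luminescence reflects streptokinase promoter inhibition or plain growth inhibition; 0% = median of DMSO wells and 100% = positive control at its reference dose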
Mdm2-MdmX conf: human Mdm2/MdmX binding inhibition, confirmed; shares compounds with Mdm2 MdmX PPI; luminescent assay; inhibition, % at 8 µM; hit rate 55% among 10,000; AID 489028; in the data active means inhibition above about 40%
Full FLuc ctr: counter-screen for Mdm2/MdmX inhibitors: full-length luciferase; shares compounds with Mdm2 MdmX PPI; SaOS-2 full-length luciferase counterscreen, luminescence; inhibition, % at 8 µM; hit rate 77% among 6,200;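 active means mean inhibition at 8 µM reaching about 37%, which flags the compound as non-specific, limit read from the data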;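 further: p53-null SaOS-2 cells with luciferase driven by a doxycycline-inducible promoter; compound on cells about two nights before reading with doxycycline added after day one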
Numbers without * were called inactive; ? = inconclusive; / = not tested or not shown. A selection: hits, their analogues and other compounds. The true share with any hit is near 9.4%.

SMILES | CSC inhib | Mdm2 MdmX PPI | Lmaj promast | T cruzi inh | Beta cell apopt | SKKanGAS inh | Mdm2-MdmX conf | Full FLuc ctr
CC(C)c1ccccc1NC(=O)COC(=O)c1c2c(nc3ccccc13)CCN(Cc1ccccc1)C2 | 11 | 53* | 46 | 40 | 0 | 7 | 33 | /
CCS(=O)(=O)c1nc(S(=O)(=O)c2ccc(C)cc2)c(N2CCC(C)CC2)s1 | 10 | 16 | / | 8 | 2 | 16 | / | /
CC(=O)NCCNC(=O)c1ccc(Sc2ccccc2)c([N+](=O)[O-])c1 | 38 | 16 | 6 | 2 | 1 | -2 | / | /
O=C(CNc1ccc(F)cc1Cl)Nc1cccc(S(=O)(=O)N2CCCCC2)c1 | / | 6 | / | / | 8 | / | / | /
O=C(Nc1ccc(Cl)c(S(=O)(=O)N2CCOCC2)c1)c1n[nH]c(=O)c2ccccc12 | / | 60* | / | / | -3 | / | -13 | /
O=c1[nH]c(CN2CCCCC2)nc2c1C1(CCCCC1)Cc1ccccc1-2 | 45 | 14 | 3 | 21 | -3 | 17 | / | /
COCC1CCN(C(=O)c2cc(COc3cc(C)c(Cl)c(C)c3)on2)C1 (stereo not given) | 29 | -47 | / | -5 | -5 | -12 | / | /
C/C(=N/NC(=O)c1ccc(Br)s1)c1ccncc1 | / | -9 | / | 2 | 8 | 3 | / | /
CCN(CC)S(=O)(=O)c1ccc(NC(=O)c2nc3nc(C)cc(C)n3n2)cc1 | -4 | 15 | / | -6 | -4 | -6 | / | /
CC(=O)Nc1ccc(Nc2nc(Cl)nc(Nc3ccc(NC(C)=O)cc3)n2)cc1 | -7 | -14 | 20 | -3 | -4 | -2 | / | /
COc1ccc(NC(=O)C2(c3ccc(NC(=O)c4ccc(OC)c(OC)c4)cc3)CCCC2)cc1 | 2 | 55* | -6 | -18 | -2 | 2 | 21 | /
CCOC(=O)c1c(C)[nH]c(C)c1C(=O)CSc1nc2ccccc2c(=O)n1-c1ccc(CC)cc1 | 17 | 56* | 13 | 43 | 110* | 14 | 37 | 96*
Cc1ccc(-n2nnnc2SCC(=O)Nc2ncc(Cc3ccccc3Cl)s2)cc1 | / | 59* | 1 | -4 | -3 | -10 | -24 | /
O=C(CNS(=O)(=O)c1ccccc1)Nc1cccc([N+](=O)[O-])c1 | 2 | 15 | 3 | 11 | -2 | 10 | / | /
COc1cccc(/C=N/NC(=O)c2[nH]c(C)c(C(=O)N/N=C/c3cccc(OC)c3O)c2C)c1O | 93* | 62* | 91* | -13 | 37 | 0 | 43* | 70*
O=C(NCc1ccccn1)C(=O)NCC(c1ccco1)N1CCN(c2ccc(F)cc2)CC1 (stereo not given) | -5 | 4 | -7 | 6 | -2 | -5 | / | /
CCOC(=O)CNC(=O)c1ccc(C#CC2(O)CCCCC2)cc1 | -1 | 14 | 11 | -3 | 5 | 0 | / | /
COc1ccc(/C=N/Nc2cc(C)nc(-n3nc(C)cc3C)n2)cc1 | 19 | 54* | 96* | 44 | 90* | 6 | 40* | 52*
CC(C)c1ccc(/C=C(\c2nc3ccccc3[nH]2)S(=O)(=O)c2ccccc2)cc1 | 46 | 100* | 100* | 49 | 102* | 6 | 100* | 53*
COC(=O)c1ccc(C(=O)OC)c(NC(=O)CN(C)Cc2ccccc2)c1 | -2 | 11 | 3 | 25 | -6 | 11 | / | /
Cc1ccc(NC(=O)Cn2ccc(=O)[nH]c2=O)cc1 | -14 | -13 | / | -10 | -3 | 2 | / | /
O=C(Nc1ccc(NC(=O)c2sc3ccccc3c2Cl)cc1Cl)c1ccco1 | 8 | 89* | 5 | 3 | 1 | 8 | 23 | /
CCN(CC)CCOC(=O)c1ccc(N/C=C(/C#N)c2nc(-c3cccc(OC)c3)cs2)cc1 | 15 | 61* | / | 15 | 8 | 4 | 9 | /
O=C(Nc1ccc(Cl)cc1)Nc1nnc(CSCc2ccccc2)s1 | 24 | 58* | -6 | 10 | 32 | -14 | 23 | /
COc1ccc(N2CCN(C(=O)Cn3cnc4c(cnn4-c4ccc(C)cc4)c3=O)CC2)cc1 | -28 | 61* | -5 | -6 | -5 | -2 | -7 | /
SMILES | CSC inhib | Mdm2 MdmX PPI | Lmaj promast | T cruzi inh | Beta cell apopt | SKKanGAS inh | Mdm2-MdmX conf | Full FLuc ctr
Cc1ccccc1OCc1nc2ccccc2c(=O)n1/N=C/c1cn[nH]c1-c1ccc(Br)cc1 | 28 | 69* | 5 | 44 | 8 | 38 | 24 | /
Cc1ccc(NS(=O)(=O)c2cc([N+](=O)[O-])ccc2N/N=C/c2sc(N3CCOCC3)nc2-c2ccccc2)c(C)c1 | 8 | 86* | / | 7 | 75* | 9 | 22 | /
O=[N+]([O-])c1cccc(NC(=S)Nc2nc(-c3ccccc3Cl)cs2)c1 | 86* | 96* | / | 38 | 33 | ? | 85* | 63*
Cc1cccc(N=Nc2c(C)[nH]n(C(N)=S)c2=O)c1C | -7 | -36 | 9 | -2 | 28 | 13 | / | /
Cc1ccnc(NC(=O)CCCc2c[nH]c3ccccc23)c1 | -15 | 68* | / | -1 | / | -4 | 36 | /
Cc1ccc(-c2nnn(CC(=O)N(CC3CCCO3)C(C(=O)NC3CCCC3)c3ccc(O)cc3)n2)o1 (stereo not given) | 9 | -28 | -12 | -4 | -1 | 13 | / | /
Cc1ccc2cc(CN(CCN3CCCC3)C(=O)Nc3ccccc3)c(=O)[nH]c2c1C | -1 | 14 | 31 | 11 | 2 | -1 | / | /
O=C(Nc1ncc(Cc2ccccc2Cl)s1)c1ccc([N+](=O)[O-])cc1 | 34 | 29 | -4 | 13 | 8 | 5 | / | /
NC(=O)NCCCC(NC(=O)c1ccc(C#CC2(O)CCCCC2)cc1)C(=O)O (stereo not given) | 4 | 61* | -4 | 6 | 5 | / | 6 | /
O=C(Nc1nc2ccccc2s1)c1ccc2c(c1)S(=O)(=O)c1ccccc1C2=O | / | / | 3 | / | / | / | / | /
Nc1cc(=O)[nH]c(SCC(=O)c2ccc(O)cc2O)n1 | -3 | 1 | / | 11 | -6 | 0 | / | /
COCCCN1CN=C(Nc2nc3ccccc3o2)NC1 | -1 | 7 | -2 | -8 | -5 | -4 | / | /
CSc1cccc(NC(=O)NCc2cccc(CNC(=O)Nc3cccc(SC)c3)c2)c1 | / | 56* | / | -4 | / | 4 | 46* | 67*
COC(=O)c1ccc(/C=C2/SC(=S)N(CCCC(=O)Nc3ccc(O)cc3)C2=O)cc1 | 18 | 100* | / | 9 | -25 | 23 | 55* | 5
O=C(CCN1C(=O)/C(=C/c2ccccc2)SC1=S)Nc1cccnc1 | 0 | -5 | / | 1 | 3 | 4 | / | /
COc1ccccc1C(CNC(=O)c1ccc(OCc2c(C)noc2C)cc1)N1CCCC1 (stereo not given) | -1 | 4 | / | / | -1 | / | / | /
Nc1ccc(C(=O)OCc2nc3cc4ccccc4cc3[nH]2)cc1 | 42 | 74* | 63* | 11 | -1 | -2 | 82* | 34
CCN(CC)CCNC(=O)c1cc(-c2ccc(Br)s2)nc2ccccc12 | 24 | 44 | / | -5 | 10 | 13 | / | /
CC(C)C(=O)Nc1ccc(N2CCOCC2)c(S(=O)(=O)Nc2ccccc2Cl)c1 | -16 | 23 | / | / | -10 | / | / | /
N#CC1=C(N)Oc2c(ccc3cccnc23)C1c1ccccc1 (stereo not given) | 39 | 75* | / | 53 | 97* | 13 | 58* | 54*
CC1=CC(=O)C(C(C)C)=C/C1=C(\c1cc(C(C)C)c(OP(=O)(O)O)cc1C)c1ccccc1C(=O)O | 101* | 75* | / | -8 | 4 | 3 | 68* | 50*
